Test results from ChEMBL document CHEMBL1140065, “Potent cationic inhibitors of West Nile virus NS2B/NS3 protease with serum stability, cell permeability and antiviral activity” (J Med Chem, 2008).
Calls of active or inactive are those of the source. The calls are words filed in the database; no cut-off is given here. Starred links: 1 amine or outer side, 2 acyl side, 3 side chain; linkers in the order of their positions; H or OH if unused. Non-standard residues stand in square brackets, D forms with d. Residues, ends and D or L forms follow the SMILES beside them. *: point of attachment. Hydrocinnamoyl = O=C(CCc1ccccc1)*; hArg = N=C(N)NCCCC[C@H](N)C(=O)O; Cit = NC(=O)NCCC[C@H](N)C(=O)O; Orn = NCCC[C@H](N)C(=O)O; 2Abz = Nc1ccccc1C(=O)O; Cbz = O=C(OCc1ccccc1)*; PhAc = O=C(Cc1ccccc1)*; CO = O=C([*:1])[*:2]; NHBn = c1ccc(CN*)cc1; Bz = O=C(c1ccccc1)*

Columns and labels:
Genome polyprotein = Genome polyprotein (West Nile virus, UniProt P06935); assay: Inhibition of WNV recombinant NS2B-NS3 protease
[1] = molecular target: Genome polyprotein (West Nile virus) (UniProt P06935); assay: Inhibition of WNV recombinant NS2B-NS3 protease at 10 uM
In short: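 Single-concentration screen at 10 µM inhibitor, scoring inhibition of recombinant WNV protease processing of the chromogenic tetrapeptide substrate Ac-LKKR-pNA.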

Vero = assay: Cytotoxicity against african green monkey Vero cells upto 400 uM after 72 hrs by MTT assay; type: cell-based; conditions: chlorocebus sabaeus
In short: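 MTT viability in Vero cells seeded at 4 × 10^4 per well and grown to about 90% confluence (~12 h). Fresh medium held compound at 5 nM–400 µM, with control medium ± DMSO. After 72 h, MTT was added for 3.5 h at 37 °C, then HCl/isopropanol for 4 h at RT. Absorbance was read at 550 nm; CC50 estimated; duplicates.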

Bos taurus = species on record: Bos taurus; assay: Inhibition of bovine trypsin at 1 uM
West Nile virus [2] = assay: Antiviral activity against WNV Kunjin infected african green monkey Vero cells assessed as reduction in plaque size at 12.5 uM measured at 48 hrs postinfection; type: functional, organism-based
In short: (§1)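 Vero cells were seeded at 4 × 10^4 per well and grown to about 90% confluence, then washed with PBS and serum-free medium. Cells were coinfected with WNV Kunjin (moi 0.04) plus compound at 100 nM–200 µM for 2 h at 37 °C. Overlay was M199, 3% FBS, 1.2% carboxymethyl cellulose, 48 h. Plaques were immunostained with anti-NS1 antibody and read as infrared area; ten plaques averaged per well, duplicates, IC50 from dose-response.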

[3] = molecular target: Coagulation factor X (Bos taurus) (UniProt P00743); assay: Inhibition of bovine factor 10a at 1 uM
West Nile virus [4] = assay: Antiviral activity against WNV Kunjin infected african green monkey Vero cells assessed as reduction in plaque size measured at 48 hrs postinfection; type: functional, organism-based; in short: as §1
[5] = molecular target: Plasminogen (Homo sapiens) (UniProt P00747); assay: Inhibition of human plasmin at 1 uM
[6] = molecular target: Urokinase-type plasminogen activator (Homo sapiens) (UniProt P00749); assay: Inhibition of human urokinase at 1 uM

Genome polyprotein, sequence (P06935 1371-1501 limits assumed): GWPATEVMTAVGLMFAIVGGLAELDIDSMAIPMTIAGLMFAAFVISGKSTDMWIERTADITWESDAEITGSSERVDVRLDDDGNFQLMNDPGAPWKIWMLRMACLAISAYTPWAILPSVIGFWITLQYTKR
Genome polyprotein, sequence (P06935 1502-2120 limits assumed): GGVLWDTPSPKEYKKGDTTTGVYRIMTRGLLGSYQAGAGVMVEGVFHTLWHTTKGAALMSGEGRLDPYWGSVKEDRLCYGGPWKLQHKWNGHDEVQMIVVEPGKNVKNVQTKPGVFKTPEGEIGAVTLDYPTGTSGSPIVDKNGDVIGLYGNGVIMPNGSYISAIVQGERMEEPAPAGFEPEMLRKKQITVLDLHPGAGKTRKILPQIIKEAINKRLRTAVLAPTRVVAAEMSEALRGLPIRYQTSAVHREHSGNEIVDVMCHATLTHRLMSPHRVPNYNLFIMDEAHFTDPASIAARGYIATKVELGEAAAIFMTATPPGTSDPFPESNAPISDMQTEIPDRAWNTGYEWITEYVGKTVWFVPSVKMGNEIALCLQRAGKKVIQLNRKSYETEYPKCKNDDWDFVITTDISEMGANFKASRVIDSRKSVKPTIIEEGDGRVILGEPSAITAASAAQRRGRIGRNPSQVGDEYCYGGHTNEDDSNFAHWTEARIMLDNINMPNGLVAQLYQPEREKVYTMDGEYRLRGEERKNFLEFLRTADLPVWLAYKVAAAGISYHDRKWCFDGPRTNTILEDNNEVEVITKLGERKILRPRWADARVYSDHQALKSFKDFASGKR
Genome polyprotein (West Nile virus), sequence (P06935 whole entry): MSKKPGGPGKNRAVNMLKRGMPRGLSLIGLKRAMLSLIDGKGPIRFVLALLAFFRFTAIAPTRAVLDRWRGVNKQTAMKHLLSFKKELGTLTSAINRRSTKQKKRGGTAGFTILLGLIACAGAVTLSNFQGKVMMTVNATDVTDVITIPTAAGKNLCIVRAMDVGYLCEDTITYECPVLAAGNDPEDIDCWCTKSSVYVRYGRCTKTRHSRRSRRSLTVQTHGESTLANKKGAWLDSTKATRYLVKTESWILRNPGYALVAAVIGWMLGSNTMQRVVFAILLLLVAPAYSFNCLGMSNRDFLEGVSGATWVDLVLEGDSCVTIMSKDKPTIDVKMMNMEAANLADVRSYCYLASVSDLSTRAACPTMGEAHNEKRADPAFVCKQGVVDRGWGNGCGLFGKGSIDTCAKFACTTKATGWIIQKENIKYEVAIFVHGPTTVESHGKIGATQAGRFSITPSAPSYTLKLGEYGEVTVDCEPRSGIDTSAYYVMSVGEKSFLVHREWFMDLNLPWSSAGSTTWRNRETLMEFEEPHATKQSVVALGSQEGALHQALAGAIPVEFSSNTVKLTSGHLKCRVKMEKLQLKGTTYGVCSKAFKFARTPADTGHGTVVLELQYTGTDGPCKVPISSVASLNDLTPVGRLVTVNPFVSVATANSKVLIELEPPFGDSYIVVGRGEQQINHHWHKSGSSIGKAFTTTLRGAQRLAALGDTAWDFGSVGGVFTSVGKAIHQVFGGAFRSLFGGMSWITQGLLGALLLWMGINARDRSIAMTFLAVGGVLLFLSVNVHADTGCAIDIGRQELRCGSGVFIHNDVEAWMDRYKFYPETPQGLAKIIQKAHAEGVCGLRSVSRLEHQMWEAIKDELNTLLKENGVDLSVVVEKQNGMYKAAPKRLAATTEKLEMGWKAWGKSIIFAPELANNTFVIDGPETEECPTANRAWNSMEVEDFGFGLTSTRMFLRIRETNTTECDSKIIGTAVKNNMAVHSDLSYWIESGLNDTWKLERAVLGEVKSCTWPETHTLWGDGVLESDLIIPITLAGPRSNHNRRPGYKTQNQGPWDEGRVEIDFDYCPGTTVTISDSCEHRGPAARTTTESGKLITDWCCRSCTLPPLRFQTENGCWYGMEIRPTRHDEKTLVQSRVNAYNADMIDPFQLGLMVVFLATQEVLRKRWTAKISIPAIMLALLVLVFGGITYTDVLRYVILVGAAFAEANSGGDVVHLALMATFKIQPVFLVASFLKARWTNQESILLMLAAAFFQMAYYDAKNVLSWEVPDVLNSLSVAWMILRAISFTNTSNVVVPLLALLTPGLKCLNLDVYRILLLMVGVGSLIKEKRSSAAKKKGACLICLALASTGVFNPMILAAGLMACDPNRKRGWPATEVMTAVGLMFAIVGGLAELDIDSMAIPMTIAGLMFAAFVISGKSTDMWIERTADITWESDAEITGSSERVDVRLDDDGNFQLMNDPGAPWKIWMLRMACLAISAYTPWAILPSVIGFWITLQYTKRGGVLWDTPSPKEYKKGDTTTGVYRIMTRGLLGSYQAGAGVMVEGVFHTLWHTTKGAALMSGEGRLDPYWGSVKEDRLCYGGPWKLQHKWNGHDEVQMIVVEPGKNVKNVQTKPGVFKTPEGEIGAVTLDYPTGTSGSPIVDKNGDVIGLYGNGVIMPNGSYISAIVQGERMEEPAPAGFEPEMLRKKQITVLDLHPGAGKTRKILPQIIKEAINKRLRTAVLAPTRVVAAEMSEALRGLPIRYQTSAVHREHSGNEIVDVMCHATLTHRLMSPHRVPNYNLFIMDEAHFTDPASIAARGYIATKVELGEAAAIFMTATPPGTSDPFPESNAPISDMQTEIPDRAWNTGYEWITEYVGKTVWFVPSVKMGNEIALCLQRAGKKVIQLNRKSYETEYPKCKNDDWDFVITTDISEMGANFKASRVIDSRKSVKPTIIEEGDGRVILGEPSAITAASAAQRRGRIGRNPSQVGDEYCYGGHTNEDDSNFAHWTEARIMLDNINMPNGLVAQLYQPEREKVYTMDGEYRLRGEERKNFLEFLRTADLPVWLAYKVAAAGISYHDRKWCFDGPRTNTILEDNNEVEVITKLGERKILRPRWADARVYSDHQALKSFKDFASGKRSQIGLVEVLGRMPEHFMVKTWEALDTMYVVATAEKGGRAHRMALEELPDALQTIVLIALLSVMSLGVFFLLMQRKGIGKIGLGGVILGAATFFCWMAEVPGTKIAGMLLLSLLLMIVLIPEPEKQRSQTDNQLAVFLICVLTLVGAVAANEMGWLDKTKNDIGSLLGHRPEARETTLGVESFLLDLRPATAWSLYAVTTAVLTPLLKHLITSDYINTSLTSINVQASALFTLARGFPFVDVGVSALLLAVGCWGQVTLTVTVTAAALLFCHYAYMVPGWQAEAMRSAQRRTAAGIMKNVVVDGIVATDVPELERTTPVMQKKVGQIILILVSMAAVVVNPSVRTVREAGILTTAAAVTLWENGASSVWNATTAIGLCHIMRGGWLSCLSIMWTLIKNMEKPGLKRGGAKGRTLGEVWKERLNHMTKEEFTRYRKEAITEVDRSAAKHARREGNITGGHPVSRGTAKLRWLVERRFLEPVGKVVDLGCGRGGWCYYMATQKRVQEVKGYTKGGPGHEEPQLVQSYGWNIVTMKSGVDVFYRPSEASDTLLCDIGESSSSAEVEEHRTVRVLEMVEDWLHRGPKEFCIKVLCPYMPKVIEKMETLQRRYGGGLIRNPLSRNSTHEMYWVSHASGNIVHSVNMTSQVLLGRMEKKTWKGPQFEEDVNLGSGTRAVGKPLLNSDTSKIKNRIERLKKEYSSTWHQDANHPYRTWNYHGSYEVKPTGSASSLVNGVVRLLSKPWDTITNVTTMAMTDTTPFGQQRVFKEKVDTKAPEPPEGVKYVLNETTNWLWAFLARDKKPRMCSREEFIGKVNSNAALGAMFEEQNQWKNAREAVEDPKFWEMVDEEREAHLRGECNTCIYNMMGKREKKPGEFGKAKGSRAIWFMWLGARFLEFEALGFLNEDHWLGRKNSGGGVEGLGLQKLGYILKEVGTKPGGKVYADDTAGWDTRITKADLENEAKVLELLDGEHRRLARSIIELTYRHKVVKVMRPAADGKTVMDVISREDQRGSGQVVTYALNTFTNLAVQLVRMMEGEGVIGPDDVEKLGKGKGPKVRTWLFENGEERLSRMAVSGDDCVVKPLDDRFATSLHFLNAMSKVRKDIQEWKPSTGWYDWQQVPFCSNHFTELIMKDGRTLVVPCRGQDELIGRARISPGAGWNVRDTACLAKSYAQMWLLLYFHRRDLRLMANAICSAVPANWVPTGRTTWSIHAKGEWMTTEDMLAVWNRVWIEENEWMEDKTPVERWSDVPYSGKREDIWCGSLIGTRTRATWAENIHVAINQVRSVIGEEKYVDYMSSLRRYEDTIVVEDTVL
Plasminogen (Homo sapiens), sequence (P00747 97-580 limits assumed): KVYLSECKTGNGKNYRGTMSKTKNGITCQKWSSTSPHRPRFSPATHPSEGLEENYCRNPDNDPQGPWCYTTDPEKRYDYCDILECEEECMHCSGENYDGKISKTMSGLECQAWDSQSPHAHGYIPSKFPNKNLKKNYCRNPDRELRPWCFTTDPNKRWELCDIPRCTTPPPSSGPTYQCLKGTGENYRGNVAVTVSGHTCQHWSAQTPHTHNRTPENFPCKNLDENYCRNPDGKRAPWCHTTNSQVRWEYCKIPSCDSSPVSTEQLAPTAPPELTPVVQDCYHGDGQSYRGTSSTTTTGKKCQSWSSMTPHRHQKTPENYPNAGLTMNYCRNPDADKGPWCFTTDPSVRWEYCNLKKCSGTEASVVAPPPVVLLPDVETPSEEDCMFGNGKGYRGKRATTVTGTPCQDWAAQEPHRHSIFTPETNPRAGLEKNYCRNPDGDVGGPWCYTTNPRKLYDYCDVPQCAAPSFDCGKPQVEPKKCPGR
Plasminogen (Homo sapiens), sequence (P00747 581-810 limits assumed): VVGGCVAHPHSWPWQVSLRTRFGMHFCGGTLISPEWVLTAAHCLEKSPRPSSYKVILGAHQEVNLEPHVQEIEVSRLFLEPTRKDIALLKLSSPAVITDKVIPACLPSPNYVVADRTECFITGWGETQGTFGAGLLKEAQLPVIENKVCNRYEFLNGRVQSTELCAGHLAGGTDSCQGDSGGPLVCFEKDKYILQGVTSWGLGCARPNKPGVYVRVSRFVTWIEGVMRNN

| Compound | IC50 (Genome polyprotein) [nM] | Ki (Genome polyprotein) [nM] | also measured |
| --- | --- | --- | --- |
| N=C(N)NCCCC[C@H](NC(=O)[C@H](CCCCN)NC(=O)Cc1ccccc1)C(=O)N[C@H](C=O)CCCNC(=N)N (PhAc-Lys-[hArg]-Arg-aldehyde) | 297 | 53 | – |
| N=C(N)NCCC[C@@H](C=O)NC(=O)[C@H](CCCCN)NC(=O)[C@H](CCCCN)NC(=O)NCc1ccccc1 ({NHBn-CO}-Lys-Lys-Arg-aldehyde) | 146 | 26 | inhibition [1]: > 80% |
| N=C(N)NCCC[C@@H](C=O)NC(=O)[C@H](CCCNC(N)=O)NC(=O)[C@H](CCCCN)NC(=O)Cc1ccccc1 (PhAc-Lys-[Cit]-Arg-aldehyde) | 11600 | 2070 | – |
| COc1cccc(CC(=O)N[C@@H](CCCCN)C(=O)N[C@@H](CCCCN)C(=O)N[C@H](C=O)CCCN=C(N)N)c1 | 60 | 11 | – |
| NCCCC[C@H](NC(=O)OCc1ccccc1)C(=O)N[C@@H](CCCCN)C(=O)N[C@H](C=O)CCCN=C(N)N (Cbz-Lys-Lys-Arg-aldehyde) | 222 | 40 | – |
| NCCCC[C@H](NC(=O)Cc1ccccc1)C(=O)N[C@@H](CCCCN)C(=O)N[C@H](C=O)Cc1c[nH]c2ccccc12 (PhAc-Lys-Lys-Trp-aldehyde) | 25700 | 4600 | – |
| N=C(N)NCCC[C@@H](C=O)NC(=O)[C@H](CCCNC(=N)N)NC(=O)[C@H](CCCCN)NC(=O)Cc1ccccc1 (PhAc-Lys-Arg-Arg-aldehyde) | 325 | 58 | – |
| N=C(N)NCCC[C@@H](C=O)NC(=O)[C@H](CCCCN)NC(=O)[C@H](CCCCN)NC(=O)COc1ccccc1 | 107 | 19 | – |
| NCCCC[C@H](NC(=O)CCc1ccccc1)C(=O)N[C@@H](CCCCN)C(=O)N[C@H](C=O)CCCN=C(N)N (Hydrocinnamoyl-Lys-Lys-Arg-aldehyde) | 454 | 81 | – |
| NCCCC[C@H](NC(=O)Cc1ccccc1)C(=O)N[C@@H](CCCCN)C(=O)N[C@H](C=O)CCCN=C(N)N (PhAc-Lys-Lys-Arg-aldehyde) | 51 | 9 | Activity (Vero): Non-toxic |
| N=C(N)NCCCC[C@H](NC(=O)Cc1ccccc1)C(=O)N[C@@H](CCCCN)C(=O)N[C@H](C=O)CCCNC(=N)N (PhAc-[hArg]-Lys-Arg-aldehyde) | 254 | 44 | – |
| N=C(N)NCCC[C@@H](C=O)NC(=O)[C@H](CCCCN)NC(=O)[C@H](CCCCN)NC(=O)c1ccc2ccccc2c1 | – | – | inhibition [1]: > 80% |
| N=C(N)NCCC[C@@H](C=O)NC(=O)[C@H](CCCCN)NC(=O)[C@H](CCCCN)NC(=O)/C=C/c1ccccc1 | 580 | 104 | inhibition [1]: > 80% |
| N=C(N)NCCC[C@@H](C=O)NC(=O)[C@H](CCCCN)NC(=O)[C@H](CCCCN)NC(=O)Cc1ccc(-c2ccccc2)cc1 | 32 | 6 | inhibition [1]: > 80% |
| N=C(N)NCCC[C@@H](C=O)NC(=O)[C@H](CCCCN)NC(=O)[C@H](CCCCN)NC(=O)c1ccccc1N (H-[2Abz]KKR-aldehyde) | 891 | 160 | – |
| COc1cccc(CC(=O)N[C@@H](CCCCN)C(=O)N[C@@H](CCCCN)C(=O)N[C@H](C=O)CCCNC(=N)N)c1 | – | – | inhibition [1]: > 80% |
| NCCCC[C@H](NC(=O)[C@H](CCCN=C(N)N)NC(=O)Cc1ccccc1)C(=O)N[C@H](C=O)CCCN=C(N)N (PhAc-Arg-Lys-Arg-aldehyde) | 154 | 28 | – |
| NCCCC[C@H](NC(=O)c1ccc2ccccc2c1)C(=O)N[C@@H](CCCCN)C(=O)N[C@H](C=O)CCCN=C(N)N | 231 | 41 | – |
| N=C(N)NCCC[C@@H](C=O)NC(=O)[C@H](CCCN)NC(=O)[C@H](CCCCN)NC(=O)Cc1ccccc1 (PhAc-Lys-[Orn]-Arg-aldehyde) | 73 | 13 | – |
| COc1ccc2ccc([C@H](C)C(=O)N[C@@H](CCCCN)C(=O)N[C@@H](CCCCN)C(=O)N[C@H](C=O)CCCNC(=N)N)cc2c1 | 112 | 20 | inhibition [1]: > 80% |
| N=C(N)NCCC[C@@H](C=O)NC(=O)[C@H](CCCCN)NC(=O)[C@H](CCCNC(N)=O)NC(=O)Cc1ccccc1 (PhAc-[Cit]-Lys-Arg-aldehyde) | 619 | 111 | – |
| N=C(N)NCCC[C@@H](C=O)NC(=O)[C@H](CCCCN)NC(=O)[C@H](CCCN)NC(=O)Cc1ccccc1 (PhAc-[Orn]-Lys-Arg-aldehyde) | 255 | 46 | – |
| N=C(N)NCCC[C@@H](C=O)NC(=O)[C@H](CCCCN)NC(=O)[C@H](CCCCN)NC(=O)Cc1ccccc1 (PhAc-Lys-Lys-Arg-aldehyde) | – | – | inhibition (Bos taurus): 25%; Activity (West Nile virus [2]): Active; inhibition [3]: 0%; IC50 (West Nile virus [4]): 1600 nM; inhibition [5]: 12%; inhibition [1]: > 80%; inhibition [6]: 0% |
| NCCCC[C@H](NC(=O)c1ccccc1)C(=O)N[C@@H](CCCCN)C(=O)N[C@H](C=O)CCCN=C(N)N (Bz-Lys-Lys-Arg-aldehyde) | 271 | 49 | – |
